Reference: ChEMBL document CHEMBL1137559, “Rational design of 5'-thiourea-substituted alpha-thymidine analogues as thymidine monophosphate kinase inhibitors capable of inhibiting mycobacterial growth” (J Med Chem, 2007)

Experiments:
[1] = Cytotoxicity against Vero cells at 100 uM after 3 days; assay type: cell-based; conditions: chlorocebus sabaeus
Method in brief: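 Confluent Vero monolayers given serial compound dilutions; incubated 3 days at 37°C, humidified CO2 atmosphere; cultures inspected microscopically for altered morphology. MCC = concentration causing microscopic alteration of mock-infected cultures at day 3.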

Thymidylate kinase = target: T1, Thymidylate kinase (Mycobacterium tuberculosis, UniProt P9WKE1); assay: Inhibition of Mycobacterium tuberculosis TMPK expressed in Escherichia coli by spectrophotometric assay
T1 sequence (P9WKE1 whole entry): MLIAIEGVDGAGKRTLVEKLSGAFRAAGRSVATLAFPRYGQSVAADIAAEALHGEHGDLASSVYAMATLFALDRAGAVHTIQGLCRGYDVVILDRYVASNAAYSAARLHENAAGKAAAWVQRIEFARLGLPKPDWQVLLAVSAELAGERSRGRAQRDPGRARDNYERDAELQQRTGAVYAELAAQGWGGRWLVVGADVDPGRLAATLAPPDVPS
Method in brief: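 Recombinant mycobacterial and human TMPK, both expressed in E. coli, run in an NADH-coupled assay (pyruvate kinase, lactate dehydrogenase, nucleoside diphosphate kinase, 2 units each) read at 334 nm. ATP 0.5 mM and dTMP 0.05 mM held constant; analogues 0.01–2 mM; Ki determined for each enzyme.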

[2] = Inhibition of human TMPK expressed in Escherichia coli by spectrophotometric assay
[3] = system: Mycobacterium tuberculosis; assay: Growth inhibition of Mycobacterium tuberculosis H37Rv at 6.25 ug/mL by MABA assay; assay type: functional
Method in brief: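 Single-concentration screen in BACTEC 12B medium using the Microplate Alamar Blue Assay; percent inhibition recorded.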

SMILES	MCC at 72 h, up to 100 µM [1]	Ki (Thymidylate kinase)	Ki [2]	inhibition at 6.25 µg/mL [3]
Cc1cn([C@@H]2C[C@H](O)[C@@H](CNC(=S)NC34CC5CC(CC(C5)C3)C4)O2)c(=O)[nH]c1=O	> 100 µM	15 µM		
COc1ccc(NC(=S)NC[C@H]2C[C@H](n3cc(C)c(=O)[nH]c3=O)O[C@@H]2CO)cc1	> 100 µM	46 µM		
Cc1ccc(NC(=S)NC[C@H]2C[C@H](n3cc(C)c(=O)[nH]c3=O)O[C@@H]2CO)cc1	> 100 µM	36 µM		
Cc1cn([C@@H]2C[C@H](O)[C@@H](CNC(=S)NCCc3ccccc3)O2)c(=O)[nH]c1=O	> 100 µM	3.8 µM	> 800 µM	
Cc1cn(COCCNC(=S)Nc2ccccc2)c(=O)[nH]c1=O	> 100 µM	260 µM		
Cc1cn([C@@H]2C[C@H](O)[C@@H](CNC(=S)Nc3ccc4c(c3)C(=O)OC43c4ccc(O)cc4Oc4cc(O)ccc43)O2)c(=O)[nH]c1=O		5.4 µM		
Cc1cn([C@@H]2C[C@@H](CNC(=O)NC[C@H]3C[C@H](n4cc(C)c(=O)[nH]c4=O)O[C@@H]3CO)[C@H](CO)O2)c(=O)[nH]c1=O		37 µM	> 1000 µM	
Cc1cn([C@@H]2CC[C@@H](CNC(=S)Nc3ccc(Cl)c(C(F)(F)F)c3)O2)c(=O)[nH]c1=O		2.3 µM	> 500 µM	34%
Cc1cn([C@@H]2C[C@H](O)[C@@H](CN=[N+]=[N-])O2)c(=O)[nH]c1=O		26.5 µM		
Cc1cn([C@@H]2C[C@H](O)[C@@H](CNC(=O)c3ccccc3)O2)c(=O)[nH]c1=O		35 µM		
Cc1cn([C@H]2C[C@H](CNC(=S)Nc3ccccc3)[C@@H](CO)O2)c(=O)[nH]c1=O		69 µM		
Cc1cn([C@@H]2C[C@H](O)[C@@H](CNC(=S)NC(c3ccccc3)c3ccccc3)O2)c(=O)[nH]c1=O	> 100 µM	4.9 µM	> 500 µM	
Cc1cn([C@H]2C[C@H](CNC(=S)Nc3ccc(OCc4ccccc4)cc3)[C@@H](CO)O2)c(=O)[nH]c1=O	> 100 µM	12 µM		
Cc1cn([C@@H]2C[C@H](O)[C@@H](CNC(=S)NCCc3ccc(Cl)c(Cl)c3)O2)c(=O)[nH]c1=O	> 100 µM	2.2 µM	79 µM	
Cc1cn([C@@H]2C[C@H](O)[C@@H](CNC(=S)Nc3ccc(Cl)c(Cl)c3)O2)c(=O)[nH]c1=O	> 100 µM	1 µM	274 µM	38%
Cc1cn([C@H]2C[C@H](CNC(=S)Nc3ccc(Cl)c(Cl)c3)[C@@H](CO)O2)c(=O)[nH]c1=O	> 100 µM	7.2 µM		

SMILES	MCC at 72 h, up to 100 µM [1]	Ki (Thymidylate kinase)	Ki [2]	inhibition at 6.25 µg/mL [3]
Cc1cn([C@@H]2C[C@H](O)[C@@H](CNC(=O)Nc3ccc(Cl)c(C(F)(F)F)c3)O2)c(=O)[nH]c1=O		1.9 µM	166 µM	49%
Cc1cn([C@@H]2C[C@H](O)[C@@H](CNC(=S)Nc3ccccc3)O2)c(=O)[nH]c1=O	> 100 µM	16 µM		
Cc1cn([C@@H]2C[C@H](O)[C@@H](CNC(=S)NC(=O)c3ccccc3)O2)c(=O)[nH]c1=O		7.2 µM		
Cc1cn([C@@H]2C[C@H](O)[C@@H](CNC(=O)Nc3ccc(Cl)c(Cl)c3)O2)c(=O)[nH]c1=O		1.1 µM	116 µM	41%
Cc1cn([C@@H]2C=C[C@@H](CNC(=S)Nc3ccc(Cl)c(C(F)(F)F)c3)O2)c(=O)[nH]c1=O		3.8 µM	190 µM	55%
COc1ccc(NC(=S)NC[C@H]2O[C@H](n3cc(C)c(=O)[nH]c3=O)C[C@@H]2O)cc1		10 µM		
Cc1ccc(NC(=S)NC[C@H]2O[C@H](n3cc(C)c(=O)[nH]c3=O)C[C@@H]2O)cc1		7.8 µM		
Cc1cn([C@H]2C[C@H](CNC(=S)Nc3ccc(Cl)c(C(F)(F)F)c3)[C@@H](CO)O2)c(=O)[nH]c1=O	> 100 µM	5 µM	> 1000 µM	
Cc1cn([C@H]2C[C@H](CNC(=S)Nc3ccc(Cl)cc3)[C@@H](CO)O2)c(=O)[nH]c1=O	> 100 µM	21 µM		
Cc1cn([C@@H]2C[C@H](O)[C@@H](CNC(=S)NCc3ccc(Cl)c(C(F)(F)F)c3)O2)c(=O)[nH]c1=O	> 100 µM	2.6 µM	50 µM	
Cc1cn([C@@H]2C[C@H](O)[C@@H](CNC(=S)Nc3ccc(Cl)c(C(F)(F)F)c3)O2)c(=O)[nH]c1=O	> 100 µM	0.6 µM	362 µM	39%
Cc1cn([C@@H]2C[C@H](O)[C@@H](CNC(=S)Nc3ccc(N4CCOCC4)cc3)O2)c(=O)[nH]c1=O		19.2 µM		
Cc1cn([C@@H]2C[C@H](O)[C@@H](CNC(=S)NCc3ccccc3)O2)c(=O)[nH]c1=O		5.4 µM		
Cc1cn([C@@H]2C[C@H](O)[C@@H](CNC(=S)Nc3ccc(Cl)cc3)O2)c(=O)[nH]c1=O		3.2 µM	> 1000 µM	
Cc1cn([C@@H]2C[C@H](O)[C@@H](CN)O2)c(=O)[nH]c1=O		16 µM		
Cc1cn(COCCNC(=S)Nc2ccc(Cl)c(C(F)(F)F)c2)c(=O)[nH]c1=O	100 µM	37 µM		34%
